Screens from PubChem.
Rows were chosen to be rich in hits. Some 1.6% of all compounds tested hit in one or more screens of this group.
HTRA1 inhibitor – blocks human HTRA1 serine peptidase; Q92743; recombinant HTRA1, FP-rhodamine activity-based probe, fluorescence polarization; inhibition, % at 5.96 µM; 340,000 compounds, 0.5% hits; AID 504803; in the data active = inhibition above about 36%;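 also: 0% = enzyme with DMSO and 100% = wells lacking enzyme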
mABHD4 FP – ABHD4 (mouse) inhibition, primary FP screen. purified mABHD4, FP-Rh probe fluorescence polarization. inhibition, % at 8.92 µM. Q8VD66. AID 720543. 370,000 compounds, 0.54% hits;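 active = inhibition exceeding the mean over every tested compound plus 3 SD, cut at about 30% in these data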;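 also: 0% = plate median of compound wells and 100% = S159A mutant with DMSO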
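Material: mouse ABHD4 enzyme, wild type; Benchmarks: S159A mutant high control, sample median low control; Buffer or medium: HEPES pH 7.0, NaCl, Pluronic buffer; Signal: fluorescence polarization; Read-out: percent inhibition of probe binding, normalized to plate controls; Timing: pre-incubation 45 min, probe exposure 60 min, at 25 °C; Dosing: 8.92 µM, single dose.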
TCR-CD3 inh – inhibitors of human TCR-CD3 interaction; TAMRA-labeled TCR probe fluorescence, biochemical; AID 651800; 360,000 compounds, 0.37% hits; inhibition, % at 9.4 µM; in the data active = inhibition above about 19%;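 also: recombinant mutant TCR 2C K166C tagged with TAMRA read by polarization; 0% = receptor in buffer alone and 100% = receptor with positive control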
SIAE primary – human SIAE inhibition, primary screen; Q9HAT2; SIAE FP-Rh probe binding, fluorescence polarization; inhibition, % at 9.66 µM; 370,000 compounds, 0.69% hits; AID 1053197;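 active = inhibition above a cutoff: mean of compounds within the control limits plus 3 SD of those, cut at about 17% in these data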;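 also: 0% = plate median of compound wells and 100% = probe without SIAE protein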
Target sequence (Q9HAT2 whole entry, looked up): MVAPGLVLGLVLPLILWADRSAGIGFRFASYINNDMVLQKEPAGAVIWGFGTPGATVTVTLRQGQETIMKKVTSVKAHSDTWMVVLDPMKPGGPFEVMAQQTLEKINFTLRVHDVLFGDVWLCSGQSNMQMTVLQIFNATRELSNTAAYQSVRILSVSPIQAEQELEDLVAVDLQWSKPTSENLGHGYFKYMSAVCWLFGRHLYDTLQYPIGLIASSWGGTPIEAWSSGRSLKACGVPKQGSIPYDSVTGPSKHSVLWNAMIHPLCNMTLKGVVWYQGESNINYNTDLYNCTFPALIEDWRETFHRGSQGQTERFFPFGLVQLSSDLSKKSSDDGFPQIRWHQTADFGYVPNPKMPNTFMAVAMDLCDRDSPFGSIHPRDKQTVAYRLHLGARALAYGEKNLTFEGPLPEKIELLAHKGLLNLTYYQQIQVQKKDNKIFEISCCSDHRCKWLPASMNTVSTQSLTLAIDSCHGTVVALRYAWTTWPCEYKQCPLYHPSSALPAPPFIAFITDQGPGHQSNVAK
DAGLB inhibitor – blocks human DAGLB lipase activity | HEK293T DAGLB membrane lysate, EnzChek fluorogenic substrate | inhibition, % at 5.17 µM | 340,000 compounds, 0.059% hits; in the data active = inhibition above about 34%;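 also: 0% = enzyme with vehicle and 100% = wells lacking enzyme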
SIAE inh conf – confirmation of human SIAE inhibitors. shares compounds with SIAE primary. SIAE FP-Rh activity-based probe, fluorescence polarization. inhibition, % at 9.66 µM. 2,300 compounds, 13% hits;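 active = mean inhibition of the replicates above the hit cutoff set in the primary screen, cut at about 17% in these data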;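 also: 0% = SIAE with DMSO and probe and 100% = probe without SIAE; inhibitors lower polarization as more probe stays unbound to SIAE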
* = called active by the depositor; / = not tested or not shown; ! = a repeat was not active.

SMILES | HTRA1 inhibitor | mABHD4 FP | TCR-CD3 inh | SIAE primary | DAGLB inhibitor | SIAE inh conf
CCN(C(=O)CSc1nnc(-c2cccnc2)n1Cc1ccco1)c1ccccc1C | / | 7 | / | 1 | / | /
Cc1cnc(CN(C)C(=O)c2ccc3oc(Cc4ccc(Cl)cc4)nc3c2)[nH]1 | 1 | 3 | 1 | 18* | 1 | 0
COc1ccc(CCNc2ncnc3c2[nH]c2cc(OC)c(OC)cc23)cc1OC | 9 | 13 | -9 | 19* | 3 | 26*
N#Cc1ccc(N=c2ssnc2Cl)cc1 | 7 | 7 | 1 | 22* | 2 | 17*
S=C1Nc2ccccc2CS1 | -3 | 0 | 2 | 7 | 1 | /
CCc1nc2ccc(C(=O)NCCc3ccco3)cc2nc1CC | 8 | / | / | / | 1 | /
Cc1cccc(C)c1NC(=O)C1CCCN1S(=O)(=O)c1cccc2cccnc12 (stereo not drawn) | / | 4 | / | -2 | / | /
O=C(NCc1cccs1)c1cccc(Nc2nc3ccc(Br)cc3[nH]2)c1 | 7 | 14 | -3 | 43* | 0 | 22*
O=C(CN1CCN(c2ccc(O)cc2)CC1)Nc1cc(S(=O)(=O)N2CCCC2)ccc1Cl | -18 | 18 | -12 | 7 | -2 | /
COc1ccc(C2/C=C\CN(C(=O)C3CC3)[C@H](Cc3ccccc3)C(=O)N2Cc2ccc(F)cc2)cc1 (stereo partly drawn) | -29 | / | / | / | -10 | /
c1cc(-c2nnc3n2N=C(c2ccc4c(c2)OCO4)CS3)ccn1 | / | -5 | / | 2 | / | /
Oc1ccc(CNc2ccccc2C(F)(F)F)c2cccnc12 | / | 17 | / | 4 | / | /
NS(=O)(=O)c1ccc(N/N=C/C=C/c2ccccc2[N+](=O)[O-])cc1 | 8 | 3 | 1 | 24* | 18 | 0
O=C(Nc1ccc(N2CCOCC2)cc1)c1ccc([N+](=O)[O-])cc1 | 2 | 5 | 6 | 17* | 4 | -1
CCC[C@H]1[C@@H](NC(=O)C#Cc2ccccc2)CC[C@@]23CCCN2C(=O)CCC[C@@H]13 | / | -1 | / | -3 | / | /
Cc1ccccc1N1CCN(S(=O)(=O)c2ccc3c(c2)n(C)c(=O)c(=O)n3C)CC1 | / | 3 | / | 0 | / | /
COC(=O)[C@]12C[C@H](CC(=O)NCc3cccs3)C(=O)N(Cc3ccc(Cl)cc3Cl)C1=C[C@H](C(C)(C)C)O[C@@H]2C | / | -12 | / | -4 | / | /
O=C(NNc1ccccc1C(F)(F)F)c1sccc1Br | -6 | -1 | 7 | 25* | 0 | -3
CC(C)C[C@H](NC(=O)c1cccs1)C(=O)N1CCC[C@H]1C(=O)NCc1ccccc1 | / | -2 | -1 | -5 | / | /
COCCNC(=O)C(c1ccc(O)cc1)N(Cc1ccccc1)C(=O)CCC(=O)Nc1ccccn1 (stereo not drawn) | -3 | 4 | 6 | 20* | -1 | -3
O=c1[nH][nH]c(=O)c2cc([N+](=O)[O-])ccc12 | 6 | 8 | 0 | 18*! | 0 | 5
Cc1cccc(-c2cccc3c4c([nH]c23)[C@@H]2C[C@H]3[C@@H](CN2CC4)[C@H](C)ON3C)c1 | / | 2 | / | 5 | / | /
Oc1ccc(-c2cn3c(n2)SCC3)cc1 | 3 | -4 | -3 | -1 | -3 | /
CC(C)=CC(=O)OCc1csc(CC(=O)Nc2ccccc2C)n1 | -2 | 5 | -2 | -2 | -1 | /
CC1(c2ccccc2)NC(=O)N(CC(=O)Nc2ccc(N3CCOCC3)cc2)C1=O (stereo not drawn) | 4 | -2 | 2 | 19* | 0 | 5
SMILES | HTRA1 inhibitor | mABHD4 FP | TCR-CD3 inh | SIAE primary | DAGLB inhibitor | SIAE inh conf
O=C(CSc1nnc(-c2ccco2)o1)NC1CCCCCC1 | -3 | 5 | 5 | 18* | 2 | -1
NNC(=O)CC1=NNC(=O)C1 | 4 | -1 | -4 | 19* | 3 | 0
COP(N)(=O)C(CC(C)C)NC(=O)OCc1ccccc1 (stereo not drawn) | / | 5 | / | 4 | / | /
Oc1ccc(Cl)cc1/C=C/c1ccc2cccc(O)c2n1 | 5 | -10 | -2 | 8 | -4 | /
COc1ccc2[nH]c(O)c(N=O)c2c1 | 9 | 10 | 11 | 26* | -2 | 23*
O=S1(=O)c2c(cccc2N2CCC[C@H]2CO)OCCCN1C1CC1 | / | 6 | / | 0 | / | /
O=C(N[C@H](C(=O)N1CCC[C@H]1C(=O)NC1CCCC1)C1CCCCC1)c1ccco1 | / | -5 | 1 | -5 | / | /
CCN1C(=O)[C@H]2[C@@H](c3ccc(C)cc3)N3C(=O)N(c4cccc(Cl)c4)C(=O)[C@@]3(C)[C@H]2C1=O | -8 | 1 | 7 | 23* | 2 | 4
O=C(N1CCCC1)n1c(Cc2ccccc2)nc2ccccc21 | -4 | -1 | -2 | 19* | -3 | 2
COC(=O)C1=C(C)N(C)C(=NCc2ccc(C(F)(F)F)cc2)NC1c1cccc(Cl)c1 (stereo not drawn) | / | 15 | 5 | 5 | / | /
CCOc1ccc2nc(NC(=O)Nc3cccs3)sc2c1 | 3 | 16 | -1 | 34* | -1 | 9
Cc1ccc(CNc2ccc3c(c2)ncn3C)cc1 | 3 | 3 | 2 | 10 | 2 | /
CCn1c(CO)nc2c1c(=O)[nH]c(=O)n2Cc1ccccc1 | 4 | 0 | 0 | 20* | 0 | -2
CC1=NN(c2ccc(S(=O)(=O)O)cc2C)C(=O)C1 | 2 | 2 | -2 | 20* | -2 | 1
C=CCn1c(SCC(=O)Nc2ccccc2OCC)nnc1-c1ccc(C(C)(C)C)cc1 | / | -8 | / | -2 | / | /
CN(C)c1ccc(C(CNC(=O)c2ccc(C#N)cc2)c2c[nH]c3ccccc23)cc1 (stereo not drawn) | 17 | -1 | -5 | 24* | 2 | 7
COC(=O)c1cc(-c2c(C)noc2C)c(=O)n2c1CCC2 | / | 6 | / | 5 | / | /
CCOC(=O)COc1cc(N2C(=O)CSCC2=O)c(Cl)cc1Cl | -3 | -13 | -1 | 71* | -4 | 3
COc1ccc(OC)c2c1C(=O)c1ccccc1C2=O | / | 17 | -6 | 24* | / | 10
C[C@@H]1CCCCO[C@@H](CN(C)Cc2ccc(C(F)(F)F)cc2)[C@@H](C)CN([C@H](C)CO)C(=O)c2cc(N(C)C)ccc2O1 | 4 | 13 | 0 | 22* | -4 | 6
COc1ccc(-n2c(SCC(=O)c3ccc4ccccc4c3)nnc2-c2ccccc2)cc1 | / | 0 | / | -3 | / | /
Cc1ccc(C)c(N(CC(=O)NC2CCCC2)C(=O)CCC(=O)Nc2nccs2)c1 | 0 | 0 | -1 | -68 | 1 | /
